In ChEMBL document CHEMBL1138678, “Concise synthesis and structure-activity relationships of combretastatin A-4 analogues, 1-aroylindoles and 3-aroylindoles, as novel classes of potent antitubulin agents” (J Med Chem, 2004):
pIC50: −log10 of the molar value.

Tests used:
MKN-45 = experiment: Concentration required for the 50% inhibition of human stomach cancer (MKN45) cell line growth; assay type: functional, cell-based
NUGC-3 = experiment: Concentration required for the 50% inhibition of human stomach cancer (NUGC3) cell line growth; assay type: functional, cell-based
A549 = experiment: Concentration required for the 50% inhibition of human lung caner (A549) cell line growth; assay type: functional, cell-based
MES-SA = experiment: Concentration required for the 50% inhibition of human uterine cancer (MESSA) cell line growth; assay type: functional, cell-based
MCF7 = experiment: Concentration required for the 50% inhibition of human breast cancer (MCF-7) cell line growth; assay type: functional, cell-based
Tubulin beta-1 chain = Tubulin beta-1 chain (Homo sapiens, UniProt Q9H4B7); experiment: Inhibition of tubulin polymerization
Sequence of Tubulin beta-1 chain (Q9H4B7 whole entry): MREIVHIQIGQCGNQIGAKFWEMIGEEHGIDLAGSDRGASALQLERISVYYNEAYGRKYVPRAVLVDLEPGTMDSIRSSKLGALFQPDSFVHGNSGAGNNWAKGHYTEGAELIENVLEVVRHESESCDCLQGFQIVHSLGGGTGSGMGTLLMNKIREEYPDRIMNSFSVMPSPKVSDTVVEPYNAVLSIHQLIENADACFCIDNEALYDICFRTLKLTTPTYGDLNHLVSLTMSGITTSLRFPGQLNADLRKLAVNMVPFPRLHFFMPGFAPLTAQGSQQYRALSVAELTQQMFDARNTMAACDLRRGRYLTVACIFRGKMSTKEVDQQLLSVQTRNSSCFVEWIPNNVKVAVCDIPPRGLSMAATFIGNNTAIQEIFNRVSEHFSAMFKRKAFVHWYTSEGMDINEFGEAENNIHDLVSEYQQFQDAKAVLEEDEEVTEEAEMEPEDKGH
Outline: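 MAP-rich tubulin at 2 mg/mL in 100 mM PIPES (pH 6.9), 2 mM MgCl2, 1 mM GTP, 2% (v/v) DMSO with compound. Turbidity read at 350 nm, 37 °C, every 30 s for 30 min. Area under curve scaled between untreated control (100%) and 10 μM colchicine (0%). IC50 by nonlinear regression, at least three experiments.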

SMILES | pIC50 (MKN-45) | pIC50 (NUGC-3) | pIC50 (A549) | pIC50 (MES-SA) | pIC50 (MCF7) | pIC50 (Tubulin beta-1 chain)
COc1ccc2c(ccn2C(=O)c2ccc3c(c2)OCO3)c1 | < 5.00 | < 5.00 | < 5.00 | < 5.00 | < 5.00 | 
COc1ccc2c(c1)cc(C)n2C(=O)c1cc(OC)c(OC)c(OC)c1 |  |  |  |  |  | 5.48
COc1ccc2[nH]cc(C(=O)c3cc(OC)c(OC)c(OC)c3)c2c1 | 6.49 | 6.44 | 6.21 | 6.05 | 6.19 | 
COc1cc(C(=O)c2c[nH]c3cccc(OC)c23)cc(OC)c1OC | 6.31 | 5.47 | 5.19 | 5.03 | 5.04 | 
COc1cc(OC)cc(C(=O)c2c[nH]c3cc(OC)ccc23)c1 |  |  |  |  |  | 5.57
COc1ccc2c(C(=O)c3cc(OC)c(OC)c(OC)c3)c(C)[nH]c2c1 |  |  |  |  |  | 6.05
COc1ccc2c(ccn2C(=O)c2cc(OC)c(OC)c(OC)c2)c1 |  |  |  |  |  | 5.42
COc1ccc2c(C(=O)c3cc(OC)c(OC)c(OC)c3)c[nH]c2c1 | 8.40 | 9.00 | 7.64 | 8.40 | 8.15 | 5.66
COc1ccc(/C=C\c2cc(OC)c(OC)c(OC)c2)cc1O [COMBRETASTATIN A4] | 7.09 | < 5.00 | 6.93 | 7.89 | 8.10 | 
